Test results taken from ChEMBL document CHEMBL1255435, “Mechanism of resistance of hepatitis C virus replicons to structurally distinct cyclophilin inhibitors” (Antimicrob Agents Chemother, 2010).
pEC50: −log10 of the molar value.

Key:
[1] = system: Hepatitis C virus; test: Antiviral activity against cyclosporine A/NIM-resistant HCV subtype 1b Con1 infected in human HuH7 cells assessed as reduction in viral RNA level after 48 hrs by qRT-PCR analysis; details: Con1, Huh-7, 48 h
[2] = system: Hepatitis C virus; test: Antiviral activity against HCV subtype 1b Con1 infected in cyclosporine A/NIM-resistant human HuH7 cells assessed as reduction in viral RNA level after 48 hrs by qRT-PCR analysis; assay type: functional, organism-based, Hepacivirus hominis; details: Con1, Huh-7, 48 h
Method in brief: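 CsA/NIM-resistant cells were cured of replicon: G418 removed, then 1 μM BILN2061 for 2 weeks and 5 μM for 2 more. Wild-type pCon1 replicon RNA was electroporated back in and cells selected in 250 μg/ml G418 for at least 2 weeks. Pooled colonies were treated 48 h with compound; EC50 came from qRT-PCR HCV RNA normalized to total RNA.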

[3] = system: Hepatitis C virus; test: Antiviral activity against cyclosporine A/NIM811-resistant HCV subtype 1b Con1 infected in human HuH7 cells assessed as reduction in viral RNA level after 48 hrs by qRT-PCR analysis; assay type: functional, organism-based, Hepacivirus hominis; details: Con1, Huh-7, 48 h
Method in brief: (§1)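 Con1 genotype 1b subgenomic replicon Huh7 cells (clone A or derived lines) were seeded at 10,000/well overnight without G418. They were treated 48 h with serially diluted compound in 2% FBS and 0.5% DMSO. HCV RNA was measured by TaqMan qRT-PCR and normalized to total RNA. Six replicates per point; EC50 is the concentration giving 50% reduction in HCV RNA.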

[4] = system: Hepatitis C virus; test: Antiviral activity against HCV subtype 1b Con1 harboring NIM-resistant NS5A gene infected in human HuH7 cells assessed as reduction in viral RNA level after 48 hrs by qRT-PCR analysis; details: Con1, Huh-7, 48 h
[5] = system: Hepatitis C virus; test: Antiviral activity against HCV subtype 1b Con1 harboring NS5A and NS5B C575G mutant […] infected in human HuH7 cells assessed as reduction in viral RNA level after 48 hrs by qRT-PCR analysis; assay type: functional, organism-based, Hepacivirus hominis; details: Con1, Huh-7, 48 h
[6] = system: Hepatitis C virus; test: Antiviral activity against HCV subtype 1b Con1 infected in human HuH7 cells assessed as reduction in viral RNA level after 48 hrs by qRT-PCR analysis relative to control; assay type: functional, Hepacivirus hominis, Huh-7
Method in brief: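 Subgenomic genotype 1b Con1 replicon cells (clone A and derived lines) seeded 10,000/well overnight without G418, then treated 48 h with serially diluted compound in 2% FBS, 0.5% DMSO. HCV RNA quantified by TaqMan qRT-PCR, normalized to total RNA; six replicates per point. Percent inhibition versus control cells; EC50 is the concentration reducing HCV RNA by 50%.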

[7] = system: Hepatitis C virus; test: Antiviral activity against cyclosporine A-resistant HCV subtype 1b Con1 infected in human HuH7 cells assessed as reduction in viral RNA level after 48 hrs by qRT-PCR analysis; details: Con1, Huh-7, 48 h
[8] = system: Hepatitis C virus; test: Antiviral activity against HCV subtype 1b Con1 harboring wild type protease infected in human HuH7 cells assessed as reduction in viral RNA level after 48 hrs by qRT-PCR analysis; assay type: functional, organism-based, Hepacivirus hominis; details: Con1, Huh-7, 48 h
Method in brief: as §1

[9] = system: Hepatitis C virus; test: Antiviral activity against cyclosporine A/NIM811-resistant HCV subtype 1b Con1 infected in human HuH7 cells assessed as reduction in viral RNA level after 48 hrs by qRT-PCR analysis relative to control; assay type: functional, Hepacivirus hominis, Huh-7
Method in brief: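 Clone A replicon cells were resistance-selected by 8-week passage with increasing CsA up to 5 μM, then 5 μM NIM811 for 5 more weeks, with 250 μg/ml G418. Control cells were passaged in 0.2% DMSO for the same period. Both were seeded at 10,000/well and treated 48 h with serial dilutions in 2% FBS/0.5% DMSO. HCV RNA was measured by qRT-PCR, normalized to total RNA. EC50 expressed as fold over DMSO control.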

[10] = system: Hepatitis C virus; test: Antiviral activity against wild type HCV subtype 1b Con1 infected in human HuH7 cells assessed as reduction in viral RNA level after 48 hrs by qRT-PCR analysis; assay type: functional, organism-based, Hepacivirus hominis; details: Con1, Huh-7, 48 h
Method in brief: as §1

[11] = system: Hepatitis C virus; test: Antiviral activity against HCV subtype 1b Con1 infected in human HuH7 cells assessed as reduction in viral RNA level after 48 hrs by qRT-PCR analysis; assay type: functional, organism-based, Hepacivirus hominis; details: Con1, Huh-7, 48 h
Method in brief: as §1

[12] = system: Hepatitis C virus; test: Antiviral activity against HCV subtype 1b Con1 infected in human HuH7 cells assessed as reduction in viral RNA level after 48 hrs by MTS assay; details: Con1, Huh-7, 48 h

| SMILES | pEC50 [1] | pEC50 [2] | pEC50 [3] | pEC50 [4] | pEC50 [5] | fold change (FC) [6] | pEC50 [7] | pEC50 [8] | fold change (FC) [9] | pEC50 [10] | pEC50 [11] | pEC50 [12] |
| --- | --- | --- | --- | --- | --- | --- | --- | --- | --- | --- | --- | --- |
| C/C=C/C[C@@H](C)[C@@H](O)[C@H]1C(=O)N[C@@H](CC)C(=O)N(C)CC(=O)N(C)[C@@H]([C@@H](C)CC)C(=O)NC(C(C)C)C(=O)N(C)[C@@H](CC(C)C)C(=O)N[C@@H](C)C(=O)N[C@H](C)C(=O)N(C)C(CC(C)C)C(=O)N(C)[C@@H](CC(C)C)C(=O)N(C)[C@@H](C(C)C)C(=O)N1C (single isomer, unassigned) [NIM811] | 5.46 | 6.77 | 5.82 | 6.03 | 5.94 | 1 | 6.08 | 6.64 | 17.9 | 6.92 | 7.08 | – |
| COc1ccc2c(O[C@@H]3C[C@H]4C(=O)N[C@]5(C(=O)O)C[C@H]5/C=C\CCCCC[C@H](NC(=O)OC5CCCC5)C(=O)N4C3)cc(-c3csc(NC(C)C)n3)nc2c1 [CILUPREVIR] | – | – | – | – | – | – | – | – | – | – | 8.85 | – |
| C/C=C/C[C@@H](C)[C@@H](O)[C@H]1C(=O)N[C@@H](CC)C(=O)N(C)CC(=O)N(C)[C@@H](CC(C)C)C(=O)N[C@@H](C(C)C)C(=O)N(C)[C@@H](CC(C)C)C(=O)N[C@@H](C)C(=O)N[C@H](C)C(=O)N(C)[C@@H](CC(C)C)C(=O)N(C)[C@@H](CC(C)C)C(=O)N(C)[C@@H](C(C)C)C(=O)N1C [CYCLOSPORINE] | < 5.00 | – | – | – | – | – | 5.47 | – | – | – | – | 6.68 |
